Source: PubChem (several laboratories)
Insulin prom inh – TRM-6 insulin promoter activity inhibition; AID 1273; TRM-6 cells (human fetal islet line), insulin promoter-eGFP reporter, imaging; reporter expression induced with tamoxifen; 130,000 tested, 0.9% active; inhibition, % at 2 µM;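 active = inhibition above the mean plus 3 SD, with well images judged a real hit on visual review, cut at about 60% in these data, passing the limit was not always enough; inconclusive = inhibition over the cutoff but images rejected on review; inactive = inhibition not above the cutoff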
Insulin prom up – MIN6 insulin promoter up-regulation | MIN6 insulin promoter-GFP reporter, high-content imaging; active compounds read high | z-score at 5 µM | 190,000 tested, 0.3% active;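 active = z-score above 3 at 5 µM with at least 500 cells counted in the well; inconclusive = wells under 500 cells, flagged as cytotoxic or low count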
NPY Y1 blocker – NPY-Y1 (human) receptor antagonism. P25929. HEK293-CNG Y1 cells, membrane potential fluorescence; NPY at EC95, then isoproterenol. inhibition, % at 3.6 µM. 200,000 tested, 1% active. AID 1040;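 active = inhibition above the campaign mean inhibition of all tested compounds plus 3 SD, cut at about 20% in these data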;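 note: 0% = DMSO wells given NPY plus isoproterenol and 100% = isoproterenol alone without NPY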
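Assay system: HEK293 cells with Y1 receptor plus CNG channel | Probe or stimulus: NPY (25 nM), isoproterenol (1 µM), Ro 20-1724 (25 µM) | Timing: Compound incubation 1 h at room temperature, readout 45 min post-stimulation | Measured by: Membrane-potential fluorescent dye readout | Benchmarks: High control isoproterenol alone, low control NPY with isoproterenol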
NPY-Y2 PAM-ag – potentiators or agonists of human neuropeptide Y receptor Y2; P49146; cells expressing NPY-Y2, potentiator/agonist read-out; activation, % at 3.6 µM; 220,000 tested, 0.45% active; AID 1359; in the data active = activation above about 27%;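 note: cells stimulated with NPY near EC25 plus isoproterenol at EC100; 0% = vehicle plus submaximal agonist and 100% = vehicle plus saturating agonist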
Target sequence (P49146 whole entry, looked up): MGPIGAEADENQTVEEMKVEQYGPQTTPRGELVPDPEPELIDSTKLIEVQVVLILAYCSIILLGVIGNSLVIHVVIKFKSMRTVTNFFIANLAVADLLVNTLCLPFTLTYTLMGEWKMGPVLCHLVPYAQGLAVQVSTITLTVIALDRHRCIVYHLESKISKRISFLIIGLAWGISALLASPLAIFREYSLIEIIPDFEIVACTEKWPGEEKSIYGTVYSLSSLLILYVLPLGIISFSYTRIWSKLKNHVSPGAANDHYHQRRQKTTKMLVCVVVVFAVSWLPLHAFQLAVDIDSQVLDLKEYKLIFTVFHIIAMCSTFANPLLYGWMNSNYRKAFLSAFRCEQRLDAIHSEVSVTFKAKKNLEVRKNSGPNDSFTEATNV
NPY-Y1 PAM-ag – human NPY-Y1 potentiation or agonism, primary screen; NPY-Y1 expressing cells, potentiator/agonist activation; activation, % at 3.6 µM; 220,000 tested, 0.37% active; AID 1304; in the data active = activation above about 33%, passing the limit was not always enough;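 note: cells stimulated with NPY at EC10 then isoproterenol at EC100; 0% = low agonist plus stimulus and 100% = saturating agonist plus stimulus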
NPY Y2 blocker – NPY-Y2 (human) receptor antagonism | P49146 | NPY-Y2 expressing cells, antagonist mode | inhibition, % at 2.7 µM | 140,000 tested, 0.99% active | AID 793; in the data active = inhibition above about 17%;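 note: 0% = vehicle with agonist challenge and 100% = reference antagonist with challenge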
NPY-Y2 pot conf – confirmation of human NPY-Y2 receptor potentiators or agonists. shares compounds with NPY-Y2 PAM-ag. activation, % at 3.6 µM. cell-based NPY-Y2 potentiator/agonist assay. 450 tested, 20% active; in the data active = activation above about 33%
NPY-Y1 counter – NPY-Y1 potentiation or agonism as NPY-Y2 counter-screen. shares compounds with NPY-Y2 PAM-ag. Y1 HEK293-CNG cells, membrane potential fluorescence. activation, % at 3.6 µM. 450 tested, 20% active; in the data active = activation above about 45%;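 note: cells stimulated with submaximal NPY then isoproterenol with phosphodiesterase inhibitor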
NPY-Y1 ag 2 – activates human NPY-Y1, counter-screen for NPY-Y2 potentiators | shares compounds with NPY-Y2 PAM-ag | HEK293 Y1-CNGC, membrane potential fluorescence, agonism | activation, % at 3.6 µM | 450 tested, 37% active | AID 1702;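 active = activation above the mean of DMSO-only control wells plus 3 SD, cut at about 18% in these data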;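 note: cells stimulated with 1 µM isoproterenol plus the PDE inhibitor Ro 20-1724; 0% = isoproterenol with DMSO and no NPY and 100% = 40 nM NPY; Y1 agonists lower the membrane potential dye signal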
CNGC inhibitor – counter-screen for NPY-Y2 potentiators: inhibitors of CNG channel activity | shares compounds with NPY-Y2 PAM-ag | HEK293-CNG parental, isoproterenol cAMP, membrane potential fluorescence | inhibition, % at 3.6 µM | 450 tested, 32% active;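 active = inhibition above the control-well mean plus 3 SD of those wells, cut at about 22% in these data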;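 note: 0% = DMSO with isoproterenol and 100% = DMSO without isoproterenol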
NPY-Y2 ag 2 – NPY-Y2 agonism, counter-screen for Y2 potentiators; shares compounds with NPY-Y2 PAM-ag; HEK293 Y2/CNGC cells, membrane potential fluorescence, agonist mode; activation, % at 3.6 µM; 450 tested, 56% active;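 active = activation above the mean of solvent-only control wells plus 3 SD, cut at about 10% in these data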;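 note: cells stimulated by isoproterenol with no NPY added so direct agonism is tested; 0% = DMSO with isoproterenol alone and 100% = NPY at EC100 plus isoproterenol; agonism lowers probe fluorescence through less cAMP and CNG channel opening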
* hit, by the source's call; ? = inconclusive; / = no result given. Sampled rows, rich in hits. Any-hit rate of the full collection: about 2.5%.

SMILES	Insulin prom inh	Insulin prom up	NPY Y1 blocker	NPY-Y2 PAM-ag	NPY-Y1 PAM-ag	NPY Y2 blocker	NPY-Y2 pot conf	NPY-Y1 counter	NPY-Y1 ag 2	CNGC inhibitor	NPY-Y2 ag 2
O=C(O)C(NC(=O)c1ccccc1)=C(Cl)Cl	-18.2	/	-3.6	-23.1	-14.9	3.8	/	/	/	/	/
Cc1cc(C)n(-c2nc(NCC(C)O)c3c4c(sc3n2)COC(C)(C)C4)n1 (configuration not stated)	-26.5	-0.18	2.6	-22.1	8.9	-0.2	/	/	/	/	/
COC(=O)c1ccc(Cn2cc(Cl)cn2)o1	/	0.17	/	-1.7	22.1	/	/	/	/	/	/
Nc1[nH]nc2c1NN(c1ccc(Cl)cc1Cl)N2	/	-0.49	-3.6	32.2*	36.6	-5.9	26.5	29.2	16.7	23.7*	21.0*
CCOC(=O)c1sc2nc(C)nc(N3CCN(c4ncccn4)CC3)c2c1C	/	0.69	-1.6	7.9	12.7	/	/	/	/	/	/
O=C(c1cc(COc2ccc(F)cc2Cl)on1)N1CCCC(c2ccccc2)C1 (configuration not stated)	-41.7	-0.12	5.3	-4.5	2.3	/	/	/	/	/	/
N=c1c(-c2nc3ccccc3[nH]2)cc(C(=O)c2ccco2)nn1-c1ccccc1	-14.3	-0.52	-1.4	38.2*	12.4	-1.3	83.3*	107.6*	79.6*	72.7*	79.7*
COCCOC(=O)C(CC(=O)O)NCc1ccco1 (configuration not stated)	/	-0.14	/	47.8*	14.7	/	-0.2	-3.1	2.0	11.8	15.2*
O=C1c2ccccc2N2C(=O)c3ccccc3C2N1O (configuration not stated)	/	1.16	-1.4	-3.6	3.1	0.2	/	/	/	/	/
O=C(N/N=C/c1cccc2cccnc12)c1ccccc1O	/	0.94	/	38.2*	35.7	/	22.0	25.7	14.7	6.3	12.2*
Cc1ccc(-c2cc(C(F)F)n3ncc(C(=O)NN4CCCCC4)c3n2)cc1	/	-3.08	3.8	-12.0	1.9	/	/	/	/	/	/
c1ccc2c(c1)OCC(c1nnc3sc(-c4cnccn4)nn13)O2 (configuration not stated)	-19.8	0.52	6.8	-2.7	-1.6	3.1	/	/	/	/	/
CC(C)COC(=O)NC1c2ccccc2Oc2ccccc21	/	0.47	/	99.9*	-38.0	/	-17.2	-32.9	-32.4	-20.7	-8.3
Cc1c(C(=O)O)[nH]c2ccc([N+](=O)[O-])cc12	/	0.74	-9.4	30.4*	18.0	/	27.7	35.9	38.8*	21.4	31.4*
O=C(N/N=C/c1ccc(Cl)c([N+](=O)[O-])c1)c1cc(-c2ccc3c4c(cccc24)CC3)n[nH]1	/	-0.19	/	44.7*	35.7	/	14.6	25.2	18.3*	12.0	23.5*
O=S(=O)(Nc1ccc(N2CCCCC2)cc1)c1cccs1	/	-0.52	2.2	-4.5	3.0	-0.3	/	/	/	/	/
O=c1cc(/C=C/c2c(F)cccc2Cl)[nH]c2ccccc12	/	/	-1.5	-9.3	-6.2	4.2	/	/	/	/	/
O=C(NC(NC(=S)Nc1cccc(Cl)c1)C(Cl)(Cl)Cl)OCc1ccccc1 (configuration not stated)	/	-0.02	-6.9	33.2*	15.2	-1.3	19.6	34.9	30.2*	27.8*	34.3*
Cc1cc(Cl)n2nc(C)c(-c3ccc(Cl)cc3)c2n1	/	-5.26	-14.2	28.3*	34.8	/	41.6*	59.3*	58.8*	62.5*	45.5*
CCNc1nc(NC(C)C)nc(SCCOC(=O)c2ccccc2)n1	55.6	-0.46	-3.3	-9.8	-11.8	2.0	/	/	/	/	/
O=Cc1cc(N=Nc2ccccc2Cl)ccc1O	/	0.6	-15.1	33.7*	33.4	/	42.0*	51.2*	24.7*	24.9*	38.6*
